Organism: Mus musculus
Experiment: Inhibition of follicle growth (ovulation) in mouse at 10 uM concentration; call rule not given here
Format: functional
Outline: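 Ex vivo culture of immature mouse follicles in the presence of FSH, with or without test compound at 10 µM. Follicle growth is compared with FSH-only follicles, and ovulation is scored as % ovulated follicles.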

| SMILES | Inhibition [%] |
| --- | --- |
| CC(=O)N1c2ccc(NC(=O)c3ccc(-c4ccccc4)cc3)cc2C(C)(c2ccccc2)CC1(C)C (stereo in doubt; 10) | 78 |

What follows are molecules tested against T1, Follicle-stimulating hormone receptor (Homo sapiens, UniProt P23945) (assay: In vitro inhibition of maximum response evoked by cAMP on CHO-K1 cells expressing human Follicle stimulating hormone receptor).
T1 sequence (P23945 whole entry): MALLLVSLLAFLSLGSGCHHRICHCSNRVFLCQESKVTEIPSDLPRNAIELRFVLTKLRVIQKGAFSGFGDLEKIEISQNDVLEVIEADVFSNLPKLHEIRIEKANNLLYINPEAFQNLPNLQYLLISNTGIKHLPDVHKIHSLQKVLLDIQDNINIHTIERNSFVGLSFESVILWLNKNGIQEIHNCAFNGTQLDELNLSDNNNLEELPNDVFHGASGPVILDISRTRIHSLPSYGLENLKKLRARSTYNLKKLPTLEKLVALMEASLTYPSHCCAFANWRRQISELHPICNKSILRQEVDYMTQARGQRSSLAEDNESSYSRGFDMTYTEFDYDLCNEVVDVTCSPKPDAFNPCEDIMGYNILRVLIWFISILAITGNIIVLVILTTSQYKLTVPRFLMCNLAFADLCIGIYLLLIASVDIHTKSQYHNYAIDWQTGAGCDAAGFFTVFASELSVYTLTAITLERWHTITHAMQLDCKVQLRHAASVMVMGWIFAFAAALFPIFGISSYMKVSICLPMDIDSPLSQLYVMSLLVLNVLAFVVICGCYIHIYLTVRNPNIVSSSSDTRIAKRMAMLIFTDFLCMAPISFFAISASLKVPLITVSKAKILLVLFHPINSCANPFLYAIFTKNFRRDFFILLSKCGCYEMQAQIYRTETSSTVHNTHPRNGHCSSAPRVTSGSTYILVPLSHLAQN
Format: functional, cell-based
Outline: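 CHO cells stably expressing human FSH receptor, run in antagonist mode. The natural ligand FSH stimulates the receptor and the test compound is added. FSH-induced cAMP production is measured as the functional read-out in place of luciferase, and an IC50 is derived.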

| IC50 [nM] | SMILES |
| --- | --- |
| 10 | CC(=O)N1c2ccc(NC(=O)c3ccc(-c4ccccc4)cc3)cc2C(C)(c2ccccc2)CC1(C)C (stereo in doubt; 10) |

The molecules below were run against T2, Follicle-stimulating hormone receptor (Rattus norvegicus, UniProt P20395) (assay: In vitro inhibition against maximum response evoked by cAMP in rat GFSHR-17 granulosa cell line).
T2 sequence (P20395 whole entry): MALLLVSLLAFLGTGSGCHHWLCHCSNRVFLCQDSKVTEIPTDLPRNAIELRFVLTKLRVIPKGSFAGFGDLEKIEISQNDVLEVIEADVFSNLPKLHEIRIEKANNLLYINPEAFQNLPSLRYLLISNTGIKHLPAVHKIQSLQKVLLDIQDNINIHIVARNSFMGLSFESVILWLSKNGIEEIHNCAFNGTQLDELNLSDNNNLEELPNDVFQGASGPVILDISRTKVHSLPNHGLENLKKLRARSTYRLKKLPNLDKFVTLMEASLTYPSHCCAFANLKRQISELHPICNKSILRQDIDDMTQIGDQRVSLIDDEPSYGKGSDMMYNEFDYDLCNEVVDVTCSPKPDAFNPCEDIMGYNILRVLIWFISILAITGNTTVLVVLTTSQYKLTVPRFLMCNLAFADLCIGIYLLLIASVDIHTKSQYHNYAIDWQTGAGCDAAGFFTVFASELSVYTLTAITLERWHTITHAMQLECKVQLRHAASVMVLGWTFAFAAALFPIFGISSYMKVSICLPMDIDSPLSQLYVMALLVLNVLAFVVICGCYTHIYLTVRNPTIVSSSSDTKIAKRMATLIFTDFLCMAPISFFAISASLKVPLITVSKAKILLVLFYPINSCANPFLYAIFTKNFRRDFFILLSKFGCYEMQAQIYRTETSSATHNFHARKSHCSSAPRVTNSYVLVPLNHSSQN
Format: functional
Outline: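 Granulosa cell line GFSHR-17, stably expressing rat FSH receptor, incubated with FSH plus test compound; read-out is inhibition of FSH-induced cAMP production, reported as IC50.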

| IC50 [nM] | SMILES |
| --- | --- |
| 540 | CC(=O)N1c2ccc(NC(=O)c3ccc(-c4ccccc4)cc3)cc2C(C)(c2ccccc2)CC1(C)C (stereo in doubt; 10) |

What follows are molecules tested against T1, Follicle-stimulating hormone receptor (assay: Effective concentration for maximum response on CHO-K1 cells expressing human Follicle stimulating hormone receptor).
Format: functional, cell-based

| EC50 [nM] | SMILES |
| --- | --- |
| 4400 | CC(=O)N1c2ccc(N)cc2C(C)(c2ccccc2)CC1(C)C (stereo not given) |

The molecules below were run against T3, Follicle-stimulating hormone receptor (Homo sapiens) (UniProt P23945) (assay: In vitro inhibition of maximum response on CHO-K1 cells expressing human Follicle stimulating hormone receptor at 1E-5M).
T3 sequence (whole entry): T1 sequence (P23945 whole entry)
Format: functional, cell-based

| inhibition [%] | SMILES |
| --- | --- |
| 44 | CC(=O)N1c2ccc(C(=O)Nc3ccc(-c4ccccc4)cc3)cc2C(C)(c2ccccc2)CC1(C)C (stereo not given) |
| 74 | CC(=O)N1c2ccc(NC(=O)c3ccc(-c4ccc(C(C)(C)C)cc4)cc3)cc2C(C)(c2ccccc2)CC1(C)C (stereo not given) |
| 25 | CC(=O)N1c2ccc(C(=O)NCc3cccs3)cc2C(C)(c2ccccc2)CC1(C)C (stereo not given) |
| 80 | CC(=O)N1c2ccc(OCCc3ccccc3)cc2C(C)(c2ccccc2)CC1(C)C (stereo not given) |

What follows are molecules tested against T1, Follicle-stimulating hormone receptor (assay: In vitro inhibition of maximum response on CHO-K1 cells expressing human Follicle stimulating hormone receptor).
Format: functional, cell-based
Outline: (§1)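 Antagonist-mode assay in CHO cells expressing human FSH receptor with a luciferase reporter: cells are stimulated with FSH and test compound is added. IC50 values come from duplicate measurements and represent at least two independent experiments; the SD of pIC50 is typically below 0.2. Compounds are scored "n.a." (not active) where no antagonism is seen.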

| IC50 [nM] | SMILES |
| --- | --- |
| 170 | COc1ccccc1C1(C)CC(C)(C)N(C(C)=O)c2ccc(NC(=O)c3ccc(-c4ccccc4)cc3)cc21 (stereo not given) |
| 54 | CC(=O)N1c2ccc(OC(=O)c3ccc(-c4ccccc4)cc3)cc2C(C)(c2ccccc2)CC1(C)C (stereo not given) |
| 9 | CC(=O)N1c2ccc(NC(=O)c3cccc(-c4ccccc4)c3)cc2C(C)(c2ccccc2)CC1(C)C (stereo not given) |
| 2800 | CC(=O)N1c2ccc(NS(=O)(=O)Cc3ccccc3)cc2C(C)(c2ccccc2)CC1(C)C (stereo not given) |
| 4 | CC(=O)N1c2ccc(NC(=O)c3ccc(-c4ccccc4)cc3)cc2C(C)(c2ccccc2)CC1(C)C (single isomer, unassigned; isomer II) |
| 50 | CC(=O)N1c2ccc(NC(=O)c3ccc(-c4ccccc4)cc3)cc2C(C)(c2ccc(C)cc2)CC1(C)C (stereo not given) |
| 240 | CC(=O)N1c2ccc(NC(=O)c3ccc(-c4ccccc4)cc3)cc2C(C)(c2ccc(O)cc2)CC1(C)C (stereo not given) |
| 930 | CC(=O)N1c2ccc(NCc3ccc(C(C)(C)C)cc3)cc2C(C)(c2ccccc2)CC1(C)C (stereo not given) |
| 1880 | COc1ccc(CCNC(=O)c2ccc3c(c2)C(C)(c2ccccc2)CC(C)(C)N3C(C)=O)cc1 (stereo not given) |
| 5 | CCCc1ccc(C(=O)Nc2ccc3c(c2)C(C)(c2ccccc2)CC(C)(C)N3C(C)=O)cc1 (stereo not given) |
| 28 | CC(=O)N1c2ccc(NC(=O)c3ccc(-c4ccccc4)cc3)cc2C(C)(c2ccccc2)CC1(C)C (stereo in doubt; 10) |
| 166 | CC(=O)N1c2ccc(OCc3ccc(-c4ccccc4)cc3)cc2C(C)(c2ccccc2)CC1(C)C (stereo not given) |
| 30 | COc1cc(NC(=O)c2ccc(-c3ccccc3)cc2)cc2c1N(C(C)=O)C(C)(C)CC2(C)c1ccccc1 (stereo not given) |

Second part, the molecule before the results:

| SMILES | IC50 [nM] |
| --- | --- |
| CC(=O)N1c2cc(C)c(NC(=O)c3ccc(-c4ccccc4)cc3)cc2C(C)(c2ccccc2)CC1(C)C (stereo not given) | 5 |
| CC(=O)N1c2ccc(NC(=O)COC(C)(C)C)cc2C(C)(c2ccccc2)CC1(C)C (stereo not given) | 76 |
| CC(=O)N1c2ccc(NC(=O)c3ccco3)cc2C(C)(c2ccccc2)CC1(C)C (stereo not given) | 27 |
| CC(=O)N1c2ccc(NC(=O)c3ccc(C(F)(F)F)cc3)cc2C(C)(c2ccccc2)CC1(C)C (stereo not given) | 7 |
| CC(=O)N1c2ccc(NC(=O)c3ccccc3-c3ccccc3)cc2C(C)(c2ccccc2)CC1(C)C (stereo not given) | 25 |
| CC(=O)N1c2ccc(NC(=O)Nc3ccccc3)cc2C(C)(c2ccccc2)CC1(C)C (stereo not given) | 580 |
| CC(=O)N1c2ccc(NC(=O)c3ccc(Cl)cc3)cc2C(C)(c2ccccc2)CC1(C)C (stereo not given) | 31 |

The molecules below were run against T1, Follicle-stimulating hormone receptor (assay: In vitro inhibition of maximum response on CHO-K1 cells expressing human Follicle stimulating hormone receptor; Not active).
Format: functional, cell-based
Outline: as §1

| IC50 | SMILES |
| --- | --- |
| Not Active | CC(=O)N1c2ccc(CNc3ccc(-c4ccccc4)cc3)cc2C(C)(c2ccccc2)CC1(C)C (stereo not given) |
| Not Active | CC(=O)N1c2ccc(NC(=O)c3ccc(-c4ccccc4)cc3)cc2C(C)(c2ccccc2)CC1(C)C (single isomer, unassigned; isomer I) |

Reference: ChEMBL document CHEMBL1145193, “Identification of substituted 6-amino-4-phenyltetrahydroquinoline derivatives: potent antagonists for the follicle-stimulating hormone receptor” (J Med Chem, 2005)
